# Source: ChEMBL document CHEMBL2016559, “Synthesis and cytotoxic activity evaluation of dihydrocucurbitacin B and cucurbitacin B derivatives” (Bioorg Med Chem, 2012)
# pIC50: −log10 of the molar value.
# Tests used:
# A549 [1] = experiment: Cytotoxicity against human A549 cells after 48 hrs by MTT assay; type: functional, cell-based; details: A549, 48 h
# Outline: (§1)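 A549 human NSCLC cells kept in MEM with 10% FBS, penicillin/streptomycin and amphotericin B at 37 °C under humidified 5% CO2. Seeded at 1x10⁴ cells/well and left 24 h, then exposed to a range of concentrations for 48 h or 72 h at 37 °C. MTT (1 mg/mL) added for 4 h, formazan dissolved in DMSO, absorbance read at 540 nm. IC50 taken against untreated controls by log(compound) vs normalized response (variable slope) fit, with 95% CI.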
# A549 [2] = experiment: Cytotoxicity against human A549 cells after 72 hrs by MTT assay; type: functional, cell-based; details: A549, 72 h; outline: as §1
# A549 [3] = experiment: Ratio of IC50 for human A549 cells after 48 hrs to IC50 for human A549 cells after 72 hrs; type: functional
# Outline: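 Ratio of the 48 h to the 72 h IC50 in A549 cells. Both IC50s come from the MTT assay (1x10⁴ cells/well, 24 h attachment, then 48 h or 72 h compound exposure). Each was fitted by log(compound) vs normalized response nonlinear regression (variable slope), relative to untreated controls.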
SMILES,pIC50 (A549 [1]),pIC50 (A549 [2]),Ratio IC50 (A549 [3])
CC(=O)OC(C)(C)CCC(=O)[C@](C)(O)[C@H]1C(=O)C[C@@]2(C)[C@@H]3CC=C4[C@@H](C[C@H](O)C(=O)C4(C)C)[C@]3(C)C(=O)C[C@]12C,4.26,4.58,2.1
CC(=O)OC(C)(C)CCC(=O)[C@](C)(O)[C@H]1C(=O)C[C@@]2(C)[C@@H]3CC=C4[C@@H](C=C(O)C(=O)C4(C)C)[C@]3(C)C(=O)C[C@]12C,< 4.00,< 4.00,
CC(=O)O[C@H]1C[C@@H]2C(=CC[C@@H]3[C@@]2(C)C(=O)C[C@]2(C)[C@@H]([C@@](C)(O)C(=O)CCC(C)(C)OC(C)=O)[C@H](OC(C)=O)C[C@@]32C)C(C)(C)C1=O,< 4.00,4.14,
CC(=O)OC(C)(C)CCC(=O)[C@](C)(O)[C@H]1[C@H](OC(=O)CCC(=O)O)C[C@@]2(C)[C@@H]3CC=C4[C@@H](C[C@H](OC(=O)CCC(=O)O)C(=O)C4(C)C)[C@]3(C)C(=O)C[C@]12C,< 4.00,< 4.00,
CC(=O)O[C@H]1C[C@@H]2C(=CC[C@@H]3[C@@]2(C)C(=O)C[C@]2(C)[C@@H]([C@@](C)(O)C(=O)/C=C/C(C)(C)OC(C)=O)[C@H](OC(C)=O)C[C@@]32C)C(C)(C)C1=O,4.83,5.58,5.5
CC(=O)OC(C)(C)CCC(=O)[C@](C)(O)[C@H]1[C@H](O)C[C@@]2(C)[C@@H]3CC=C4[C@@H](C[C@H](OC(=O)c5ccccc5)C(=O)C4(C)C)[C@]3(C)C(=O)C[C@]12C,< 4.00,< 4.00,
CC(=O)OC(C)(C)CCC(=O)[C@](C)(O)[C@H]1[C@H](OC(=O)c2ccccc2)C[C@@]2(C)[C@@H]3CC=C4[C@@H](C[C@H](OC(=O)c5ccccc5)C(=O)C4(C)C)[C@]3(C)C(=O)C[C@]12C,< 4.00,< 4.00,
CC(=O)OC(C)(C)CCC(=O)[C@](C)(O)[C@H]1[C@H](OC(=O)n2ccnc2)C[C@@]2(C)[C@@H]3CC=C4[C@@H](C[C@H](OC(=O)n5ccnc5)C(=O)C4(C)C)[C@]3(C)C(=O)C[C@]12C,< 4.00,< 4.00,
CC(=O)O[C@@H]1C[C@@]2(C)[C@@H]3CC=C4[C@@H](C[C@H](Sc5ccccc5)C(=O)C4(C)C)[C@]3(C)C(=O)C[C@]2(C)[C@H]1[C@@](C)(O)C(=O)CCC(C)(C)OC(C)=O,< 4.00,< 4.00,
CC(=O)O[C@@H]1C[C@@]2(C)[C@@H]3CC=C4[C@@H](C[C@H](SC(C)=O)C(=O)C4(C)C)[C@]3(C)C(=O)C[C@]2(C)[C@H]1[C@@](C)(O)C(=O)CCC(C)(C)OC(C)=O,< 4.00,< 4.00,
CC(=O)OC(C)(C)CCC(=O)[C@](C)(O)[C@H]1[C@H](O)C[C@@]2(C)[C@@H]3CC=C4[C@@H](Cc5sc(N)nc5C4(C)C)[C@]3(C)C(=O)C[C@]12C,< 4.00,< 4.00,
CC(=O)OC(C)(C)/C=C/C(=O)[C@](C)(O)[C@H]1[C@H](O)C[C@@]2(C)[C@@H]3CC=C4[C@@H](Cc5sc(N)nc5C4(C)C)[C@]3(C)C(=O)C[C@]12C,4.54,4.94,2.5
CC(=O)OC(C)(C)CCC(=O)[C@](C)(O)[C@H]1[C@H](O)C[C@@]2(C)[C@@H]3CC=C4[C@@H](C[C@H](Br)C(=O)C4(C)C)[C@]3(C)C(=O)C[C@]12C,4.46,4.54,1.2
CC(=O)OC(C)(C)/C=C/C(=O)[C@](C)(O)[C@H]1[C@H](O)C[C@@]2(C)[C@@H]3CC=C4[C@@H](C[C@H](Br)C(=O)C4(C)C)[C@]3(C)C(=O)C[C@]12C,5.88,6.92,11.1
CC(=O)OC(C)(C)CCC(=O)[C@](C)(O)[C@H]1[C@H](O)C[C@@]2(C)[C@@H]3CC=C4[C@@H](C=C(N)C(=O)C4(C)C)[C@]3(C)C(=O)C[C@]12C,< 4.00,< 4.00,
CC(=O)O[C@@H]1C[C@@]2(C)[C@@H]3CC=C4[C@@H](C=C(N)C(=O)C4(C)C)[C@]3(C)C(=O)C[C@]2(C)[C@H]1[C@@](C)(O)C(=O)CCC(C)(C)OC(C)=O,< 4.00,4.26,
CC(=O)OC(C)(C)/C=C/C(=O)[C@](C)(O)[C@H]1[C@H](O)C[C@@]2(C)[C@@H]3CC=C4[C@@H](C=C(N)C(=O)C4(C)C)[C@]3(C)C(=O)C[C@]12C,6.38,6.92,3.5

SMILES,pIC50 (A549 [1]),pIC50 (A549 [2]),Ratio IC50 (A549 [3])
CC(=O)OC(C)(C)CCC(=O)[C@](C)(O)[C@H]1[C@H](OC(=S)n2ccnc2)C[C@@]2(C)[C@@H]3CC=C4[C@@H](C[C@H](OC(=S)n5ccnc5)C(=O)C4(C)C)[C@]3(C)C(=O)C[C@]12C,4.83,5.16,2.1
CC(=O)OC(C)(C)CCC(=O)[C@](C)(O)[C@H]1[C@H](O)C[C@@]2(C)[C@@H]3CC=C4[C@@H](CCC(=O)C4(C)C)[C@]3(C)C(=O)C[C@]12C,< 4.00,4.18,
CC(=O)OC(C)(C)CCC(=O)[C@](C)(O)[C@H]1CC[C@@]2(C)[C@@H]3CC=C4[C@@H](CCC(=O)C4(C)C)[C@]3(C)C(=O)C[C@]12C,< 4.00,4.94,
CC(=O)[C@H]1[C@H](OC(=O)c2ccccc2)C[C@@]2(C)[C@@H]3CC=C4[C@@H](C[C@H](OC(=O)c5ccccc5)[C@@H](O)C4(C)C)[C@]3(C)C(=O)C[C@]12C,< 4.00,< 4.00,
CC(=O)[C@H]1[C@H](O)C[C@@]2(C)[C@@H]3CC=C4[C@@H](C=C(O)C(=O)C4(C)C)[C@]3(C)C(=O)C[C@]12C,< 4.00,< 4.00,
CC(=O)OC(C)(C)/C=C/[C@H](O)[C@](C)(O)[C@H]1[C@H](O)C[C@@]2(C)[C@@H]3CC=C4[C@@H](C[C@H](O)[C@@H](O)C4(C)C)[C@]3(C)C(=O)C[C@]12C,< 4.00,< 4.00,
CC(=O)O[C@H]1C[C@@H]2C(=CC[C@@H]3[C@@]2(C)C(=O)C[C@]2(C)[C@@H]([C@@](C)(OC(=O)C(F)(F)F)C(=O)CCC(C)(C)OC(C)=O)[C@H](OC(C)=O)C[C@@]32C)C(C)(C)C1=O,< 4.00,< 4.00,
CC(=O)O[C@H]1C[C@@H]2C(=CC[C@@H]3[C@@]2(C)C(=O)C[C@]2(C)[C@@H]([C@@](C)(O)C(=O)CC=C(C)C)[C@H](OC(C)=O)C[C@@]32C)C(C)(C)C1=O,< 4.00,4.37,
CC(=O)OC(C)(C)CCC(=O)[C@](C)(O)[C@H]1[C@H](O)C[C@@]2(C)[C@@H]3CC=C4[C@@H](C=CC(=O)C4(C)C)[C@]3(C)C(=O)C[C@]12C,4.06,4.11,1.1
CC(=O)O[C@H]1C[C@@H]2C(=CC(=O)[C@@H]3[C@@]2(C)C(=O)C[C@]2(C)[C@@H]([C@@](C)(O)C(=O)CCC(C)(C)OC(C)=O)[C@H](OC(C)=O)C[C@@]32C)C(C)(C)C1=O,< 4.00,< 4.00,
CC(=O)OC(C)(C)CCC(=O)[C@](C)(O)[C@H]1[C@H](O)C[C@@]2(C)[C@@H]3CC=C4[C@@H](C=C(O)C(=O)C4(C)C)[C@]3(C)C(=O)C[C@]12C,< 4.00,< 4.00,
"CC(=O)OC(C)(C)CCC(=O)[C@](C)(O)[C@H]1[C@H](O)C[C@@]2(C)[C@@H]3CC=C4[C@@H](C[C@H](O)C(=O)C4(C)C)[C@]3(C)C(=O)C[C@]12C [23,24-DIHYDROCUCURBITACIN B]",4.70,4.92,1.6
CC(=O)OC(C)(C)/C=C/C(=O)[C@](C)(O)[C@H]1[C@H](O)C[C@@]2(C)[C@@H]3CC=C4[C@H](C[C@H](O)C(=O)C4(C)C)[C@]3(C)C(=O)C[C@]12C [CUCURBITACIN B],6.89,7.40,3.3
COc1cccc2c1C(=O)c1c(O)c3c(c(O)c1C2=O)C[C@@](O)(C(=O)CO)C[C@@H]3O[C@H]1C[C@H](N)[C@H](O)[C@H](C)O1 [DOXORUBICIN],5.43,5.93,3.1
CC(=O)[C@H]1[C@H](O)C[C@@]2(C)[C@@H]3CC=C4[C@@H](C[C@H](O)[C@@H](O)C4(C)C)[C@]3(C)C(=O)C[C@]12C [HEXANORCUCURBITACIN F],< 4.00,< 4.00,
CC(=O)O[C@H]1C(=O)[C@@]2(C)[C@H]([C@H](OC(=O)c3ccccc3)[C@]3(O)C[C@H](OC(=O)[C@H](O)[C@@H](NC(=O)c4ccccc4)c4ccccc4)C(C)=C1C3(C)C)[C@]1(OC(C)=O)CO[C@@H]1C[C@@H]2O [PACLITAXEL],5.94,6.72,6.1
